Laboratory results: ChEMBL document CHEMBL4665798, “Novel Human Urate Transporter 1 Inhibitors as Hypouricemic Drug Candidates with Favorable Druggability” (J Med Chem, 2020)

System: Mus musculus
Assay: Hypouricemic activity in Kunming mouse model of xanthine/potassium oxonate-induced acute hyperuricemia assessed as decrease in serum uric acid level at 2 mg/kg administered 3 hrs prior to xanthine/potassium oxonate and measured after 6 hrs relative to control
Assay type: functional
Design: scale not given: the % may be the effect or the level left
Conditions: time 9 hrs
Summary of the method: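 Male Kunming mice, hyperuricemia induced by intragastric xanthine plus subcutaneous potassium oxonate (0.2 mL each). […] Groups: normal vehicle, untreated model, active control, test. Serum uric acid measured. Decrease ratio = (model SUA − compound SUA)/(model SUA − vehicle SUA).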

| SMILES | Activity [%] | Activity (2 mg/kg) [%] |
| --- | --- | --- |
| O=C(O)CSc1nc2cnccc2n1-c1ccc(C2CC2)c2ccccc12 | 42.17 | – |
| CCOC(=O)C(C)Sc1nc2cccnc2n1-c1ccc(C2CC2)c2ccccc12 (stereo unspecified) | 40.34 | – |
| CCOC(=O)CCCSc1nc2cccnc2n1-c1c(C)cc(C)cc1C | 11.19 | – |
| CCOC(=O)C1(Sc2nc3ncccc3n2-c2ccc(C3CC3)c3ccccc23)CCC1 | 47.9 | – |
| O=C(CSc1nnc(Br)n1-c1ccc(C2CC2)c2ccccc12)NS(=O)(=O)c1ccc(Cl)s1 | 53.44 | – |
| CCOC(=O)C(C)(C)Sc1nc2ncccc2n1-c1ccc(C#N)c2ccccc12 | 12.71 | – |
| CS(=O)(=O)NC(=O)CSc1nnc(Br)n1-c1ccc(C2CC2)c2ccccc12 | 81.53 | – |
| O=C(O)CSc1nc2ncccc2n1-c1ccc(C2CC2)c2ccccc12 | 34.5 | – |
| COC(=O)CSc1nc2cnccc2n1-c1ccc(C#N)c2ccccc12 | 14.54 | – |
| O=C(CSc1nnc(Br)n1-c1ccc(C2CC2)c2ccccc12)NS(=O)(=O)c1ccc(F)cc1 | 75.17 | – |
| COC(=O)CCSc1nc2cnccc2n1-c1ccc(C#N)c2ccccc12 | 11.47 | – |
| N#Cc1ccc(-n2c(SCC(=O)O)nc3ncccc32)c2ccccc12 | 51.91 | – |
| O=C(CSc1nnc(Br)n1-c1ccc(C2CC2)c2ccccc12)NS(=O)(=O)C1CC1 | 17.54 | – |
| N#Cc1ccc(-n2c(SC3(C(=O)O)CCC3)nc3ncccc32)c2ccccc12 | 60.74 | – |
| CCOC(=O)CSc1nc2cnccc2n1-c1ccc(C2CC2)c2ccccc12 | 40.79 | – |
| CC(C)(Sc1nc2ncccc2n1-c1ccc(C2CC2)c2ccccc12)C(=O)O | 11.47 | – |
| CCOC(=O)C(C)Sc1nc2cccnc2n1-c1c(C)cc(C)cc1C (stereo unspecified) | 22.34 | – |
| CCOC(=O)CCCSc1nc2cccnc2n1-c1ccc(C2CC2)c2ccccc12 | 23.73 | – |
| CCOC(=O)CCCSc1nc2cccnc2n1-c1cccc2ccccc12 | 37.38 | – |
| COC(=O)CCCSc1nc2ncccc2n1-c1ccc(C#N)c2ccccc12 | 7.17 | – |
| Cc1cc(C)c(-n2c(SC(C)(C)C(=O)O)nc3cccnc32)c(C)c1 | -4.96 | – |
| COC(=O)C(C)(C)Sc1nc2cnccc2n1-c1ccc(C#N)c2ccccc12 | 9.09 | – |

| SMILES | Activity [%] | Activity (2 mg/kg) [%] |
| --- | --- | --- |
| CC(C)(Sc1nc2cccnc2n1-c1cccc2ccccc12)C(=O)O | 0.32 | – |
| O=C(O)CSc1nc2cccnc2n1-c1ccc(C2CC2)c2ccccc12 | 43.69 | – |
| CCOC(=O)C1(Sc2nc3cnccc3n2-c2ccc(C#N)c3ccccc23)CCC1 | 14.44 | – |
| CCOC(=O)C(C)(C)Sc1nc2ncccc2n1-c1ccc(C2CC2)c2ccccc12 | 45.58 | – |
| N#Cc1ccc(-n2c(SCC(=O)O)nc3cnccc32)c2ccccc12 | 59.22 | – |
| Cc1cc(C)c(-n2c(SC(C)C(=O)O)nc3cccnc32)c(C)c1 (stereo unspecified) | 37.04 | – |
| COC(=O)CCCSc1nc2cnccc2n1-c1ccc(C#N)c2ccccc12 | 8.96 | – |
| CCOC(=O)C(C)(C)Sc1nc2cnccc2n1-c1ccc(C2CC2)c2ccccc12 | 68.65 | – |
| CC(C)(Sc1nc2cnccc2n1-c1ccc(C#N)c2ccccc12)C(=O)O | 15.24 | – |
| N#Cc1ccc(-n2c(SC3(C(=O)O)CCC3)nc3cnccc32)c2ccccc12 | 27.36 | – |
| N#Cc1ccc(-n2c(SCCCC(=O)O)nc3cnccc32)c2ccccc12 | 11.19 | – |
| O=C(O)C1(Sc2nc3cnccc3n2-c2ccc(C3CC3)c3ccccc23)CCC1 | 72.99 | – |
| Cc1cc(C)c(-n2c(SCC(=O)O)nc3cccnc32)c(C)c1 | 18.26 | – |
| CCOC(=O)C1(Sc2nc3cnccc3n2-c2ccc(C3CC3)c3ccccc23)CCC1 | 41.35 | – |
| N#Cc1ccc(-n2c(SCCC(=O)O)nc3ncccc32)c2ccccc12 | 71.62 | – |
| C[C@@H](Sc1nc2ncccc2n1-c1ccc(C2CC2)c2ccccc12)C(=O)O (stereo in doubt; 44d) | – | 98.04 |
| CC(C)(Sc1nc2cccnc2n1-c1ccc(C2CC2)c2ccccc12)C(=O)O | -0.83 | – |
| C[C@@H](Sc1nc2ncccc2n1-c1ccc(C2CC2)c2ccccc12)C(=O)O (stereo in doubt; 44b) | – | 40.58 |
| CC(C)(C)c1ccc(S(=O)(=O)NC(=O)CSc2nnc(Br)n2-c2ccc(C3CC3)c3ccccc23)cc1 | 15.1 | – |
| CCOC(=O)C(C)(C)Sc1nc2cccnc2n1-c1ccc(C2CC2)c2ccccc12 | 2.61 | – |
| COC(=O)C(C)Sc1nc2cnccc2n1-c1ccc(C#N)c2ccccc12 (stereo unspecified) | 17.9 | – |
| C[C@H](Sc1nc2ncccc2n1-c1ccc(C2CC2)c2ccccc12)C(=O)O (stereo in doubt; 44c) | – | 31.02 |

| SMILES | Activity [%] | Activity (2 mg/kg) [%] |
| --- | --- | --- |
| C[C@H](Sc1nc2cnccc2n1-c1ccc(C2CC2)c2ccccc12)C(=O)O (stereo in doubt; 54a) | – | 58.08 |
| CCOC(=O)C(C)(C)Sc1nc2cccnc2n1-c1cccc2ccccc12 | 8.54 | – |
| CCOC(=O)C1(Sc2nc3ncccc3n2-c2ccc(C#N)c3ccccc23)CCC1 | 34.56 | – |
| CCOC(=O)CSc1nc2cccnc2n1-c1ccc(C2CC2)c2ccccc12 | 41.96 | – |
| CCOC(=O)CCCSc1nc2ncccc2n1-c1ccc(C2CC2)c2ccccc12 | 33.6 | – |
| CCCS(=O)(=O)NC(=O)CSc1nnc(Br)n1-c1ccc(C2CC2)c2ccccc12 | 24.06 | – |
| COC(=O)C(C)Sc1nc2ncccc2n1-c1ccc(C#N)c2ccccc12 (stereo unspecified) | 13 | – |
| CC(Sc1nc2cccnc2n1-c1cccc2ccccc12)C(=O)O (stereo unspecified) | -1.78 | – |
| CC(C)(Sc1nc2ncccc2n1-c1ccc(C#N)c2ccccc12)C(=O)O | 3.67 | – |
| O=C(CSc1nnc(Br)n1-c1ccc(C2CC2)c2ccccc12)NS(=O)(=O)c1ccccc1 | 64.65 | – |
| CCOC(=O)CCCSc1nc2cnccc2n1-c1ccc(C2CC2)c2ccccc12 | 47.37 | – |
| CCOC(=O)CSc1nc2cccnc2n1-c1cccc2ccccc12 | 4.03 | – |
| CCOC(=O)CSc1nc2cccnc2n1-c1c(C)cc(C)cc1C | -2.2 | – |
| C[C@H](Sc1nc2cnccc2n1-c1ccc(C2CC2)c2ccccc12)C(=O)O (stereo in doubt; 54c) | – | 93.54 |
| CC(C)(C)S(=O)(=O)NC(=O)CSc1nnc(Br)n1-c1ccc(C2CC2)c2ccccc12 | 5.94 | – |
| CCOC(=O)CSc1nc2ncccc2n1-c1ccc(C2CC2)c2ccccc12 | 33.56 | – |
| C[C@@H](Sc1nc2cnccc2n1-c1ccc(C2CC2)c2ccccc12)C(=O)O (stereo in doubt; 54d) | – | 57.89 |
| CCOC(=O)C(C)Sc1nc2ncccc2n1-c1ccc(C2CC2)c2ccccc12 (stereo unspecified) | 35.37 | – |
| O=C(O)CCCSc1nc2cnccc2n1-c1ccc(C2CC2)c2ccccc12 | 56.26 | – |
| CCS(=O)(=O)NC(=O)CSc1nnc(Br)n1-c1ccc(C2CC2)c2ccccc12 | 11.04 | – |
| CCc1oc2ccccc2c1C(=O)c1cc(Br)c(O)c(Br)c1 [BENZBROMARONE] | 36 | – |
| Cc1ccc(S(=O)(=O)NC(=O)CSc2nnc(Br)n2-c2ccc(C3CC3)c3ccccc23)cc1 | 79.41 | – |

| SMILES | Activity [%] | Activity (2 mg/kg) [%] |
| --- | --- | --- |
| N#Cc1ccc(-n2c(SCCC(=O)O)nc3cnccc32)c2ccccc12 | 51.13 | – |
| CCOC(=O)C(C)Sc1nc2cnccc2n1-c1ccc(C2CC2)c2ccccc12 (stereo unspecified) | 49.46 | – |
| C[C@H](Sc1nc2ncccc2n1-c1ccc(C2CC2)c2ccccc12)C(=O)O (stereo in doubt; 44a) | – | 12.87 |
| C[C@@H](Sc1nc2cnccc2n1-c1ccc(C2CC2)c2ccccc12)C(=O)O (stereo in doubt; 54b) | – | 32.44 |
| O=C(CSc1nnc(Br)n1-c1ccc(C2CC2)c2ccccc12)NS(=O)(=O)c1ccc(Cl)cc1 | 76.46 | – |
| O=C(CSc1nnc(Br)n1-c1ccc(C2CC2)c2ccccc12)NS(=O)(=O)c1ccc([N+](=O)[O-])cc1 | 66.71 | – |
| COC(=O)CCSc1nc2ncccc2n1-c1ccc(C#N)c2ccccc12 | 5.12 | – |
| CC(C)(Sc1nc2cnccc2n1-c1ccc(C2CC2)c2ccccc12)C(=O)O | 37.89 | – |
| CC(Sc1nc2cnccc2n1-c1ccc(C#N)c2ccccc12)C(=O)O (stereo unspecified) | 27.84 | – |
| O=C(O)CCCSc1nc2cccnc2n1-c1cccc2ccccc12 | 1.4 | – |
| COC(=O)CSc1nc2ncccc2n1-c1ccc(C#N)c2ccccc12 | 9.51 | – |
| N#Cc1ccc(-n2c(SCCCC(=O)O)nc3ncccc32)c2ccccc12 | 20.3 | – |
| Cc1cc(C)c(-n2c(SCCCC(=O)O)nc3cccnc32)c(C)c1 | 13.05 | – |
| O=C(O)CCCSc1nc2cccnc2n1-c1ccc(C2CC2)c2ccccc12 | 1.07 | – |
| CCOC(=O)C(C)(C)Sc1nc2cccnc2n1-c1c(C)cc(C)cc1C | 41.56 | – |
| CCOC(=O)C(C)Sc1nc2cccnc2n1-c1cccc2ccccc12 (stereo unspecified) | -1.84 | – |
| O=C(CSc1nnc(Br)n1-c1ccc(C2CC2)c2ccccc12)NS(=O)(=O)c1cccs1 | 63.94 | – |
| CC(C)S(=O)(=O)NC(=O)CSc1nnc(Br)n1-c1ccc(C2CC2)c2ccccc12 | 11.99 | – |
| O=C(O)CCCSc1nc2ncccc2n1-c1ccc(C2CC2)c2ccccc12 | 35.39 | – |
| O=C(O)CSc1nc2cccnc2n1-c1cccc2ccccc12 | 2.25 | – |
